Laboratory results as given in ChEMBL document CHEMBL4680166, “Dual-functional conjugates improving cancer immunochemotherapy by inhibiting tubulin polymerization and indoleamine-2,3-dioxygenase” (Eur J Med Chem, 2020).
Active and inactive are the calls of the source. The calls are words filed in the database; no cut-off is given here.

Key:
HeLa [1] = assay: Potency index, ratio of CA-4 IC50 to test compound IC50 for anticancer activity against human HeLa cells after 72 hrs by MTT assay; type: functional
HeLa [2] = assay: Inhibition of cell migration in human HeLa cells at 0.5 uM measured after 24 hrs by wound healing assay (reference value: 61%); type: functional
Procedure, shortened: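 Confluent HeLa monolayers were scratched with a pipette tip and washed with ice-cold PBS. Incubated 24 h at 37 °C in DMEM/10% FBS containing compound. Wounds were photographed at 0 and 24 h and migration distance measured manually.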

HeLa [3] = assay: Induction of apoptosis in human HeLa cells assessed as late apoptotic cells at 0.5 uM measured after 24 hrs by Annexin-V-FITC and PI staining based flow cytometry (reference value: 0.199%); type: functional
Procedure, shortened: (§1)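 HeLa cells were treated 24 h, washed twice in PBS and resuspended in binding buffer. Stained with annexin V-FITC and PI for 30 min in the dark at room temperature, then analysed by flow cytometry.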

HUVEC = assay: Cytotoxicity against HUVEC cells assessed as inhibition of cell proliferation measured after 72 hrs by MTT assay; type: cell-based; conditions: Homo sapiens
Procedure, shortened: (§2)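 Cells (A549, PC-3, HeLa, HUVEC) grown in DMEM with 10% FBS at 37 °C, 5% CO₂. Seeded at 5 × 10⁴ cells/well and allowed 24 h to attach, then exposed 72 h to a concentration series from DMSO stocks. MTT was added for 4 h and formazan dissolved in DMSO, read at 490 nm. Survival taken relative to untreated control. IC50 by Bliss method, three repeats.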

HeLa [4] = assay: Inhibition of IDO1 expression in hIFNgamma-stimulated human HeLa cells assessed as decrease in kynurenine production at 0.1 uM measured after 48 hrs by reverse-phase HPLC analysis; type: functional
Procedure, shortened: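 HeLa cells were given fresh L-tryptophan-containing medium with hIFN-γ (25 ng/mL) plus compound for 48 h. Collected cells were treated with 20% trichloroacetic acid and centrifuged. Supernatant analysed by reversed-phase HPLC (ODS column, acetonitrile/water, 1.0 mL/min, […]).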

HeLa [5] = assay: Anticancer activity against human HeLa cells assessed as inhibition of cell proliferation measured after 72 hrs by MTT assay; type: functional, cell-based; procedure, shortened: as §2
HeLa [6] = assay: Induction of apoptosis in human HeLa cells assessed as mitochondrial membrane potential dissipation by measuring increase in green fluorescence intensity at 0.5 uM incubated for 24 hrs by JC-1 staining based fluorescence microscopic analysis; type: functional, cell-based
[7] = Toxicity in BALB/c nude mouse transfected with human HeLa cells assessed as kidney damage at 15 mg/kg/day, iv for 21 days by H&E staining based immunohistochemistry; type: organism-based; conditions: in vivo, 504 h, time 21 day
Procedure, shortened: (§3)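 After 3 weeks of daily iv dosing of HeLa-xenografted nude mice, organs were taken from one mouse per group. Fixed in 4% paraformaldehyde, paraffin-embedded and sectioned. Stained with Harris hematoxylin and eosin-phloxine, then examined microscopically for histopathology.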

HeLa [8] = assay: Induction of intracellular reactive oxygen species generation in human HeLa cells at 0.5 uM measured after 24 hrs by DCFH-DA staining based flow cytometry (reference value: 6.47%); type: functional
[9] = Toxicity in BALB/c nude mouse transfected with human HeLa cells assessed as lung damage at 15 mg/kg/day, iv for 21 days by H&E staining based immunohistochemistry; type: organism-based; conditions: in vivo, 504 h, time 21 day; procedure, shortened: as §3
HeLa [10] = assay: Induction of apoptosis in human HeLa cells assessed as early apoptotic cells at 0.5 uM measured after 24 hrs by Annexin-V-FITC and PI staining based flow cytometry (reference value: 2.58%); type: functional; procedure, shortened: as §1
[11] = Toxicity in BALB/c nude mouse transfected with human HeLa cells assessed as heart damage at 30 mg/kg/day, iv for 21 days by H&E staining based immunohistochemistry; type: organism-based; conditions: in vivo, 504 h, time 21 day
Procedure, shortened: (§4)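 HeLa xenografts were grown s.c. in male BALB/c nude mice, which received i.v. tail-vein doses once daily for 21 days in Tween 80/saline vehicle, with saline controls. After 3 weeks the mice were sacrificed. Organs from one mouse per group were fixed in 4% paraformaldehyde, paraffin-embedded and sectioned. Sections were dewaxed, stained with Harris hematoxylin and eosin-phloxine, and examined microscopically for histopathologic changes.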

PC-3 = assay: Anticancer activity against human PC3 cells assessed as inhibition of cell proliferation measured after 72 hrs by MTT assay; type: functional, cell-based; conditions: PC-3, 72 h; procedure, shortened: as §2
HeLa [12] = assay: Induction of apoptosis in human HeLa cells assessed as upregulation of Bax protein expression at 0.5 uM measured after 24 hrs by western blot analysis; type: functional, cell-based
Procedure, shortened: (§5)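 HeLa cells were treated 24 h at 37 °C and lysed in buffer containing PMSF. Protein quantified by BCA, equal amounts separated by SDS-PAGE and transferred to nitrocellulose. Blocked in 5% milk, primary antibodies overnight at 4 °C, peroxidase secondary 2 h at 25 °C. Detection by chemiluminescence, β-actin as loading control.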

[13] = Antitumor immunity against IFN-gamma stimulated human HeLa cells co-cultured with PHA-M-stimulated human PBMC cells assessed as induction of CD3+ T cell proliferation at 0.1 uM preincubated for 2 days measured after co-culturing with PBMC for 6 days by flow cytometry (reference value: 6 to 6.2%); type: functional; conditions: time 8 day
HeLa [14] = assay: Induction of apoptosis in human HeLa cells assessed as upregulation of caspase-3 protein expression at 0.5 uM measured after 24 hrs by western blot analysis; type: functional, cell-based; procedure, shortened: as §5
HeLa [15] = assay: Induction of cell cycle arrest in human HeLa cells assessed as accumulation at S phase at 0.5 uM measured after 24 hrs by propidium iodide/RNAse staining based flow cytometry (reference value: 27.8%); type: functional
[16] = Toxicity in BALB/c nude mouse transfected with human HeLa cells assessed as heart damage at 15 mg/kg/day, iv for 21 days by H&E staining based immunohistochemistry; type: organism-based; conditions: in vivo, 504 h, time 21 day; procedure, shortened: as §3
[17] = Toxicity in BALB/c nude mouse transfected with human HeLa cells assessed as lung damage at 30 mg/kg/day, iv for 21 days by H&E staining based immunohistochemistry; type: organism-based; conditions: in vivo, 504 h, time 21 day; procedure, shortened: as §4
HeLa [18] = assay: Induction of intracellular reactive oxygen species generation in human HeLa cells at 0.5 uM measured after 24 hrs by DCFH-DA staining based flow cytometry relative to CA-4; type: functional
HeLa [19] = assay: Antitumor activity against human HeLa cells xenografted in iv dosed BALB/c mouse assessed as inhibition of tumor growth administered once daily for 21 days by caliper analysis; type: functional, organism-based; conditions: dose 15-30 mg/kg/day, time 21.0 day
Procedure, shortened: (§6)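 Male BALB/c nude mice, five weeks old, 18-22 g. Inoculated subcutaneously in the right armpit with 1 × 10⁷ HeLa cells/0.1 mL. At 120-150 mm³, randomized to four groups of five. Once-daily tail-vein injection for 21 days in Tween 80/physiological saline; controls received saline. Tumor volume measured every 2 days by caliper, V = AB²/2.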

HeLa [20] = assay: Induction of apoptosis in human HeLa cells assessed as upregulation of PARP protein expression at 0.5 uM measured after 24 hrs by western blot analysis; type: functional, cell-based; procedure, shortened: as §5
HeLa [21] = assay: Inhibition of IDO1 expression in hIFNgamma-stimulated human HeLa cells at 0.5 uM measured after 24 hrs by western blot assay; type: functional; procedure, shortened: as §5
HeLa [22] = assay: Antitumor activity against human HeLa cells xenografted in BALB/c mouse assessed as inhibition of tumor volume at 15 mg/kg/day, iv administered for 21 days by caliper analysis; type: functional; conditions: 504 h, time 21 day; procedure, shortened: as §6

Q: Which “fold change (FC)” value (HeLa [1]) does the source give for `COc1ccc(/C=C\c2cc(OC)c(OC)c(OC)c2)cc1OC(=O)c1cccc(Cn2cc(CCOC(=O)[C@H](N)Cc3cn(C)c4ccccc34)nn2)c1` here?
A: 3

Q: What about the inhibition at 0.5 µM (HeLa [2]) of the same compound?
A: 88%

Q: What about the Activity (HeLa [3]) of the same compound?
A: 11%

Q: What about the IC50 (HUVEC) of the same compound?
A: 1.52 µM

Q: And the inhibition (HeLa [4])?
A: Active

Q: And the IC50 (HeLa [5])?
A: 0.07 µM

Q: And the Activity (HeLa [6])?
A: Active

Q: And the Activity [7]?
A: Non-Toxic

Q: And the Activity (HeLa [8])?
A: 49.7%

Q: And the Activity [9]?
A: Non-Toxic

Q: What about the Activity (HeLa [10]) of the same compound?
A: 41.1%

Q: What about the Activity [11] of the same compound?
A: Non-Toxic

Q: What about the IC50 (PC-3) of the same compound?
A: 0.46 µM

Q: What about the Activity (HeLa [12]) of the same compound?
A: Active

Q: And the Activity [13]?
A: 40.3%

Q: What about the Activity (HeLa [14]) of the same compound?
A: Active

Q: And the Activity (HeLa [15])?
A: 17.05%

Q: And the Activity [16]?
A: Non-Toxic

Q: What about the Activity [17] of the same compound?
A: Non-Toxic

Q: And the “fold change (FC)” value (HeLa [18])?
A: 2.3

Q: And the Activity (HeLa [19])?
A: Dose-dependent effect

Q: And the Activity (HeLa [20])?
A: Active

Q: What about the inhibition (HeLa [21]) of the same compound?
A: Active

Q: And the inhibition in vivo at 15 mg/kg/day (HeLa [22])?
A: 50.7%
